Assay results from ChEMBL document CHEMBL5649170, “Sustained microglial depletion with CSF1R inhibitor impairs parenchymal plaque development in an Alzheimer's disease model” (Nat Commun, 2019).

Columns and labels:
[1] = target: T1, Macrophage colony-stimulating factor 1 receptor (Mus musculus) (UniProt P09581); experiment: In vivo inhibition of CSF1R in wildtype mouse assessed as iron reactivity by measuring hemosiderin intensity of prussian blue staining in […] cortex at 1200 ppm administered as rodent chow starting from 1.5 months and measured after 4 months by confocal microscopic analysis (reference value: 0.362 to 5.194 a.u.); assay type: functional; conditions: route po, time 2.5 months
T1 sequence (whole entry): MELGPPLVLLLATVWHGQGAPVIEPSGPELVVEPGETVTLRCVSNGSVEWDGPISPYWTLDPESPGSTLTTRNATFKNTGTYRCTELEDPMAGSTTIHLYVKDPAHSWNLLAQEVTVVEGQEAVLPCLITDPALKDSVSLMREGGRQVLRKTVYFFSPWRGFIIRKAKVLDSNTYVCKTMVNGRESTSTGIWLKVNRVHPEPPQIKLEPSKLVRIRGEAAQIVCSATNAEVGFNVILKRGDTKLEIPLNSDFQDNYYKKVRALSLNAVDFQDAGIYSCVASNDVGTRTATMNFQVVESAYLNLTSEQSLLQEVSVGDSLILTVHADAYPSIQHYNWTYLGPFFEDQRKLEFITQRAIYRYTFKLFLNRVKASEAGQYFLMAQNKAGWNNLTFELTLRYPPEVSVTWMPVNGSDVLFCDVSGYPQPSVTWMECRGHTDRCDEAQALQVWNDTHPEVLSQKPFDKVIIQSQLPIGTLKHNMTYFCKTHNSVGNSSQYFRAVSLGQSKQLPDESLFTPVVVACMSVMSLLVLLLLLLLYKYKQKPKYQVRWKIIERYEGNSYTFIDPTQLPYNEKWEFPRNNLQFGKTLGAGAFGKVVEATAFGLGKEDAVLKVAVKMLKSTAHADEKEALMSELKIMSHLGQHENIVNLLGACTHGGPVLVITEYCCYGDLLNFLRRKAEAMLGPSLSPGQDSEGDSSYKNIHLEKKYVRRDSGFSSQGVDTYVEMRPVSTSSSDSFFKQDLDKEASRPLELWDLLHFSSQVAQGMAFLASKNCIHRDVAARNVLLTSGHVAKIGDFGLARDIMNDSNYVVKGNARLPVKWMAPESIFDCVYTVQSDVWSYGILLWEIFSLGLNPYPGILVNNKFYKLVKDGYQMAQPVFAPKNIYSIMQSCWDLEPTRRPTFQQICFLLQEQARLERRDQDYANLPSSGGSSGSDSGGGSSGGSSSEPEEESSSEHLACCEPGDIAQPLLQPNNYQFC
Method in brief: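 Wild-type or 5xFAD mice fed PLX5622 (1200 ppm) in AIN-76A chow from 1.5 months of age, examined in 4- and 7-month-old cohorts. Brain sections stained with a Prussian blue kit per kit instructions to detect iron deposits (microbleeds).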

[2] = target: Mitogen-activated protein kinase 12 (Homo sapiens, UniProt P53778); experiment: Inhibition of MAPK12 (unknown origin)
[3] = Prevention of Pcdhac1 gene downregulation in 5XFAD mouse hippocampus assessed as percent change in Reads Per kilo base per Million mapped reads at 1200 ppm administered as rodent chow starting from 1.5 months and measured after 7 months by RNA-Seq analysis (reference value: 43.082 to 72.354 %); assay type: functional; conditions: route po, time 5.5 months, 4015 h
[4] = target: T1, Macrophage colony-stimulating factor 1 receptor (Mus musculus); experiment: In vivo inhibition of CSF1R in wildtype mouse assessed as number of Iba1 positive cells per FOV in […] cortex at 1200 ppm administered as rodent chow starting from 1.5 months to 4 months followed by compound removal and measured after 1 months by immunolabelling based confocal microscopic analysis (reference value: 193 to 236); assay type: functional; conditions: route po, time 2.5 months
[5] = AUC (0 to infinity) in mouse at 45 mg/kg, po administered as single dose via gavage; assay type: ADME, organism-based; conditions: in vivo
Mus musculus [6] = experiment: Effect on APP processing pathway in 5XFAD mouse assessed as C83 protein signal intensity in cortex at 1200 ppm administered as rodent starting from 1.5 months and measured after 7 months (reference value: 37.776 to 172.037 %); assay type: functional; conditions: route po, time 5.5 months, 4015 h
[7] = target: T1, Macrophage colony-stimulating factor 1 receptor (Mus musculus); experiment: In vivo inhibition of CSF1R in wildtype mouse assessed as number of GFAP positive cell per FOV in somatosensory cortex at 1200 ppm administered as rodent chow for 10 to 24 weeks by immunolabelling based confocal microscopic analysis (reference value: 4 to 34); assay type: functional; conditions: route po, time 10-24 weeks
Mus musculus [8] = experiment: Antialzheimer activity in 5XFAD mouse assessed as amyloidbeta40 level in detergent insoluble cortex fraction measured per microgram protein at 1200 ppm administered as rodent chow starting from 1.5 months and measured after 7 months by ELISA (reference value: 615.15 to 39796 pg); assay type: functional; conditions: route po, time 5.5 months, 4015 h
Method in brief: (§1)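 PLX5622 at 1200 ppm in chow given to 5xFAD mice from 1.5 months to 4 or 7 months of age; cortex and thalamus homogenized in TPER (detergent-soluble), pellets re-homogenized in 70% formic acid and spun 100,000 g, 1 h, 4 °C (insoluble); protein by Bradford/Lowry; Aβ species measured by Meso Scale electrochemiluminescence immunoassay, normalized to protein; n = 7–8 per group at 7 months.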

[9] = Effect on Rtn4r gene expression in wildtype mouse hippocampus assessed as percent change in Reads Per kilo base per Million mapped reads at 1200 ppm administered as rodent chow starting from 1.5 months and measured after 7 months by RNA-Seq analysis (reference value: 88.030 to 132.504 %); assay type: functional; conditions: route po, time 5.5 months, 4015 h
Mus musculus [10] = experiment: Antialzheimer activity in 5XFAD mouse assessed as amyloidbeta42 level in detergent insoluble thalamus fraction measured per microgram protein at 1200 ppm administered as rodent chow starting from 1.5 months and measured after 4 months by ELISA (reference value: 181082 to 7435203 pg); assay type: functional; conditions: route po, time 2.5 months, 1825 h; method in brief: as §1
[11] = target: Protein kinase C alpha type (Homo sapiens, UniProt P17252); experiment: Inhibition of PRKCA (unknown origin)
Mus musculus [12] = experiment: Effect on circulating leukocytes in wildtype mouse assessed as percentage of CD45+/PI- cells expressing CD11c at 1200 ppm administered as rodent chow for 10 to 24 weeks (reference value: 4.18 to 10.2 %); assay type: functional; conditions: route po, time 10-24 weeks
[13] = Cmax in dog at 45 mg/kg, po administered as single dose via gavage; assay type: ADME, organism-based, Canis lupus familiaris; conditions: in vivo
[14] = Effect on Nos1ap gene expression in wildtype mouse hippocampus assessed as percent change in Reads Per kilo base per Million mapped reads at 1200 ppm administered as rodent chow starting from 1.5 months and measured after 7 months by RNA-Seq analysis (reference value: 90.677 to 108.278 %); assay type: functional; conditions: route po, time 5.5 months, 4015 h
[15] = Effect on Hexb gene expression in wild type mouse hippocampus at 1200 ppm administered as rodent chow starting from 1.5 months and measured after 7 months by RNA-Seq analysis (reference value: 42.233 to 43.921 RPKM); assay type: functional; conditions: route po, time 5.5 months, 4015 h
[16] = Toxicity in wildtype mouse assessed as number of entries to perimeter zone at 1200 ppm administered as rodent chow for 10 to 24 weeks by Open field test (reference value: 20 to 64); conditions: in vivo, po, time 10-24 weeks
[17] = target: Casein kinase II subunit alpha (Homo sapiens, UniProt P68400); experiment: Inhibition of CSNK2A1 (unknown origin)
[18] = target: Glycogen synthase kinase-3 beta (Homo sapiens, UniProt P49841); experiment: Inhibition of GSK3B (unknown origin)
Sphingosine kinase 1 = Sphingosine kinase 1 (Homo sapiens, UniProt Q9NYA1); experiment: Inhibition of SPHK1 (unknown origin)
Sphingosine kinase 1, sequence (Q9NYA1 whole entry): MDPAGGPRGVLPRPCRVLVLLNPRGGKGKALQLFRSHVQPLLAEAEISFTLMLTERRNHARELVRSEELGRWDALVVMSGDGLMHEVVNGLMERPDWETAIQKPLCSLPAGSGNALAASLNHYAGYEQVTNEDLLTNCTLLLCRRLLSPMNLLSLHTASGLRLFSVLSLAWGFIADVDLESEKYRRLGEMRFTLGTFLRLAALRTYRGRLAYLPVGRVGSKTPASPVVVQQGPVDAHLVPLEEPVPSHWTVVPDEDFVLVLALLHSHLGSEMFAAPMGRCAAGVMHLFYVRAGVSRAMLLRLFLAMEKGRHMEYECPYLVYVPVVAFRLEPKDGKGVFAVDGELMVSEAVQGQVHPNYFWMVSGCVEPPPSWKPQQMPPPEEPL

Casein kinase II subunit alpha, sequence (P68400 whole entry): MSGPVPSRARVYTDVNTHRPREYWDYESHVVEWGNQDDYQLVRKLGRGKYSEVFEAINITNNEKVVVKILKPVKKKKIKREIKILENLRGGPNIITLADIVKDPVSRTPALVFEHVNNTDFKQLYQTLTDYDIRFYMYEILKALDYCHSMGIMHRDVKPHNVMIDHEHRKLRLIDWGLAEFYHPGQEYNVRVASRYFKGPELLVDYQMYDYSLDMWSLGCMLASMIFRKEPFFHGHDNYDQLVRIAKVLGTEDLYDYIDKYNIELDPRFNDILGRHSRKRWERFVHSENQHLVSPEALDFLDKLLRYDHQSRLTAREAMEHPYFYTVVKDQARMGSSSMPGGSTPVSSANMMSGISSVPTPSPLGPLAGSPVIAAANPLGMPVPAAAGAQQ
Mitogen-activated protein kinase 12, sequence (P53778 whole entry): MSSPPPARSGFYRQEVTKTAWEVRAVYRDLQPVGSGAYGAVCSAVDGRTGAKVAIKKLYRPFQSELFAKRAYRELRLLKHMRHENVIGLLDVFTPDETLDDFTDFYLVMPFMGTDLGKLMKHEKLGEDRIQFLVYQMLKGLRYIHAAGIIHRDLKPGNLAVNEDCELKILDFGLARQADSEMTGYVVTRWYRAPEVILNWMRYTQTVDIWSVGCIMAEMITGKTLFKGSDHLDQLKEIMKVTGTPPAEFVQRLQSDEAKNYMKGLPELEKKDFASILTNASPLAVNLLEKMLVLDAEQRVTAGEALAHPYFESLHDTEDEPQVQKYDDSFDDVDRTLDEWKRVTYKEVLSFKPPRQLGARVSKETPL
Glycogen synthase kinase-3 beta, sequence (P49841 whole entry): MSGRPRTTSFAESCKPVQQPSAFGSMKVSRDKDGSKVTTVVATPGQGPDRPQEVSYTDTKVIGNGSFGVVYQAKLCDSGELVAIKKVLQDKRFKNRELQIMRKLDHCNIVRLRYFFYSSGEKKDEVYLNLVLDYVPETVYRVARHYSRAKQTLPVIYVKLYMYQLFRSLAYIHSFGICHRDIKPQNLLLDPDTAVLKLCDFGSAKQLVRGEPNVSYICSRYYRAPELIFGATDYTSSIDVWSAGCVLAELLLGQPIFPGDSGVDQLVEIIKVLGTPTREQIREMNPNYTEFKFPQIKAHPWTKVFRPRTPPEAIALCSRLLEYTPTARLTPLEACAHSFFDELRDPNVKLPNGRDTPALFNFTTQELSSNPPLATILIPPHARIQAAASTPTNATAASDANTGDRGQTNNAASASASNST

For `COc1ncc(F)cc1CNc1ccc(Cc2c[nH]c3ncc(C)cc23)c(F)n1` [PLX-5622], the Flu intensity [1] was 0.1 a.u, the IC50 [2] was > 1000 nM and the Activity [3] was 76.485%. The Activity [4] was 51, the AUC(0-inf) [5] was 215 µg·h/mL and the Activity (Mus musculus [6]) was 70.442%. The Activity [7] was 5, the Activity (Mus musculus [8]) was 89.514 pg and the Activity [9] was 89.887%. The Activity (Mus musculus [10]) was 117968.4 pg, the IC50 [11] was > 1000 nM and the Activity (Mus musculus [12]) was 3.32%. For the same compound, the Cmax [13] was 3630 ng/mL, the Activity [14] was 78.494% and the Activity [15] was 10.009 RPKM. For the same compound, the Activity [16] was 13, the IC50 [17] was > 1000 nM and the IC50 [18] was > 1000 nM. The IC50 (Sphingosine kinase 1) was > 1000 nM.
